The test system of series [1] is Ehrlich. In words: Cytotoxicity against mouse Ehrlich ascites carcinoma cells assessed as viable cells at 20 uL after 24 hrs by trypan blue exclusion assay. The series is classed as functional. A digest of the protocol: (§1)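 EAC cells maintained by i.p. passage in female Swiss albino mice. Cells aspirated from peritoneum, washed in HBSS and centrifuged at 1500 rpm for 15 min; 0.2 mL of diluted suspension plated. Compounds from 10 mmol stock in DMSO/H₂O (0.7:0.3) were added in triplicate and incubated 24 h at 37 °C, 5% CO₂. Viability by trypan blue exclusion; cytotoxicity calculated against control EAC cells.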

For series [2], the system named is Ehrlich. In words: Cytotoxicity against mouse Ehrlich ascites carcinoma cells assessed as viable cells at 30 uL after 24 hrs by trypan blue exclusion assay. Format: functional. The gist of the method:
as §1

Series [3] relates to Ehrlich. The series can be described thus: Cytotoxicity against mouse Ehrlich ascites carcinoma cells assessed as cell death at 10 uL after 24 hrs by trypan blue exclusion assay.
For series [4], the system named is Mus musculus. The series can be described thus: Toxicity in Swiss albino mouse bearing mouse Ehrlich ascites carcinoma cells assessed as focal necrosis of hepatocytes treated after 7 days post-tumor implantation at 1.25 mM/kg, sc for 5 days by histopathological analysis. The series is classed as organism-based. The note with it: in vivo, 1250 µM. The gist of the method:
(§2)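 Liver specimens from the treated tumour-bearing mice were paraffin-embedded and cut as 5 µm sections. Sections were H&E-stained and graded for severity of hepatocyte degeneration and necrosis, with 0 meaning no degeneration or necrosis.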

Series [5] relates to Ehrlich. In words: Induction of apoptosis in mouse Ehrlich ascites carcinoma cells implanted in Swiss albino mouse assessed as increase in Fas-L expression treated after 7 days post-tumor implantation at 1.25 mM/kg, sc for 5 days by immunohistochemical analysis. Format: functional. A digest of the protocol:
(§3)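 Solid tumours from EAC-bearing female Swiss albino mice; formalin-fixed, paraffin-embedded 5 µm sections. Microwave antigen retrieval (20 min, 10 mmol citrate, pH 6.0) after peroxidase block; primary antibody overnight at room temperature, labelled streptavidin–biotin HRP detection, DAB chromogen, Mayer's hematoxylin counterstain. Immunoreactivity scored blind by light microscopy as intensity, % positive cells and H score.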

For series [6], the system named is Mus musculus. In words: Toxicity in Swiss albino mouse bearing mouse Ehrlich ascites carcinoma cells assessed as focal degeneration of hepatocytes treated after 7 days post-tumor implantation at 1.25 mM/kg, sc for 5 days by histopathological analysis. Format: organism-based. The note with it: in vivo. A digest of the protocol:
as §2

Series [7] has as its system Mus musculus. In words: Decrease in lipid peroxidation in mouse Ehrlich ascites carcinoma cells implanted in Swiss albino mouse assessed as malondialdehyde per gram of tissue treated after 7 days post-tumor implantation at 1.25 mM/kg, sc for 5 days. Format: functional. A digest of the protocol:
(§4)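 Livers from tumour-bearing mice were excised and rinsed in ice-cold saline, then in cold 0.15 mol/L Tris–HCl pH 7.4. They were blotted dry, weighed and homogenised at 10% w/v. Lipid peroxidation was expressed as nmol MDA/g tissue, catalase as kU/mg tissue and SOD as U/g tissue.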

In series [8] the test system is Mus musculus. The series can be described thus: Increase in catalase activity per milligram of tissue in mouse Ehrlich ascites carcinoma cells implanted in Swiss albino mouse treated after 7 days post-tumor implantation at 1.25 mM/kg, sc for 5 days. The series is classed as functional. A digest of the protocol: as §4
In series [9] the test system is Ehrlich. The series can be described thus: Antitumor activity against mouse Ehrlich ascites carcinoma cells implanted in Swiss albino mouse assessed as tumor necrosis treated after 7 days post-tumor implantation at 1.25 mM/kg, sc for 5 days by histopathological analysis relative to control. The series is classed as functional. The gist of the method:
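Necrosis scored on H&E-stained 5 µm paraffin sections of excised solid tumour. Severity and percentage necrosis were graded, and an H score was calculated.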

Series [10] deals with Ehrlich. The series can be described thus: Antitumor activity against mouse Ehrlich ascites carcinoma cells implanted in Swiss albino mouse assessed as tumor mitotic index treated after 7 days post-tumor implantation at 1.25 mM/kg, sc for 5 days by histopathological analysis. Format: functional. The gist of the method: (§5)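 H&E-stained 5 µm paraffin sections of solid tumour. Mitotic cells counted in 10 random fields (at least 1000 tumour cells) at 400×. Apoptotic bodies counted in 10 random fields at the same magnification. MI and AI given as percentage of total intact tumour cells.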

In series [11] the test system is Ehrlich. The series can be described thus: Antitumor activity against mouse Ehrlich ascites carcinoma cells implanted in Swiss albino mouse assessed as tumor apoptotic index treated after 7 days post-tumor implantation at 1.25 mM/kg, sc for 5 days by histopathological analysis. The series is classed as functional. A digest of the protocol:
as §5

The subject of series [12] is Ehrlich. The series can be described thus: Antitumor activity against mouse Ehrlich ascites carcinoma cells implanted in Swiss albino mouse treated after 7 days post-tumor implantation at 1.25 mM/kg, sc for 5 days relative to control. The series is classed as functional. The gist of the method: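 Female Swiss albino mice (n = 8 per group) received 0.2 mL EAC cells (2 × 10⁶ cells/mL) s.c. between the thighs of the lower limb. From day 7, compounds were given at 1.25 mM/kg s.c. daily for 5 consecutive days. […] control group received DMSO/H₂O. Mice were sacrificed and tumour volume change assessed on day 12 post-implantation.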

Series [13] relates to Mus musculus. In words: Increase in SOD activity per gram of tissue in mouse Ehrlich ascites carcinoma cells implanted in Swiss albino mouse treated after 7 days post-tumor implantation at 1.25 mM/kg, sc for 5 days. The series is classed as functional. The gist of the method: as §4
For series [14], the system named is Ehrlich. The series can be described thus: Antiproliferative activity against mouse Ehrlich ascites carcinoma cells implanted in Swiss albino mouse assessed as inhibition of Ki67 protein expression treated after 7 days post-tumor implantation at 1.25 mM/kg, sc for 5 days by immunohistochemical analysis. Format: functional. Further details: scale not given: the % may be the effect or the level left. A digest of the protocol:
as §3

For series [15], the system named is Ehrlich. In words: Antiangiogenic activity against mouse Ehrlich ascites carcinoma cells implanted in Swiss albino mouse assessed as inhibition of VEGF expression treated after 7 days post-tumor implantation at 1.25 mM/kg, sc for 5 days by immunohistochemical analysis. The series is classed as functional. Also noted: scale not given: the % may be the effect or the level left. A digest of the protocol: as §3

The subject of series [16] is Mus musculus. In words: Toxicity in Swiss albino mouse bearing mouse Ehrlich ascites carcinoma cells assessed as hepatocyte necrosis treated after 7 days post-tumor implantation at 1.25 mM/kg, sc for 5 days by histopathological analysis. Format: organism-based. The note with it: in vivo, 1250 µM. The gist of the method: as §2
Series [17] concerns Mus musculus. The series can be described thus: Toxicity in Swiss albino mouse bearing mouse Ehrlich ascites carcinoma cells assessed as hepatocyte degeneration treated after 7 days post-tumor implantation at 1.25 mM/kg, sc for 5 days by histopathological analysis. Format: organism-based. The note with it: in vivo, 1250 µM. The gist of the method: as §2
Series [18] concerns Mus musculus. In words: Toxicity in Swiss albino mouse bearing mouse Ehrlich ascites carcinoma cells assessed as multifocal degeneration of hepatocytes treated after 7 days post-tumor implantation at 1.25 mM/kg, sc for 5 days by histopathological analysis. The series is classed as organism-based. The note with it: in vivo, 1250 µM. A digest of the protocol:
as §2

Regarding `O=C1CCC(N2C(=O)c3ccccc3C2=O)C(=O)N1CSC(=S)NCCc1ccccc1` (stereo not drawn), the Activity in series [1] is reported as 47.3%; in [2], 52%; in series [3] it was 45%.

As to `CNC(=S)SCN1C(=O)CCC(N2C(=O)c3ccccc3C2=O)C1=O` (stereo not drawn), the figures for the Activity in [1], in series [2] and in [3] were 80%, 85.7% and 76.5%, respectively.

Take `O=C1CCC(N2C(=O)c3ccccc3C2=O)C(=O)N1CSC(=S)NCc1ccccc1` (stereo not drawn): the Activity in [1] amounted to 59%; in series [2], 61.3%; in series [3], 56.7%.

On to `CCN(CC)C(=S)SCN1C(=O)CCC(N2C(=O)c3ccccc3C2=O)C1=O` (stereo not drawn), for which the Activity came out at 20.7% in series [1], 90.6% in series [2] and 10.2% in series [3].

Consider `O=C1CCC(N2C(=O)c3ccccc3C2=O)C(=O)N1CSC(=S)NNc1ccccc1` (stereo not drawn), for which the Activity was 81.6% in [1], 92% in series [2] and 80% in [3].

As to `O=C1CCC(N2C(=O)c3ccccc3C2=O)C(=O)N1CSC(=S)N1CCOCC1` (stereo not drawn), the Activity is recorded as 80.5% in series [1], 89.7% in series [2] and 80% in [3].

As for `O=C1CCC(N2C(=O)c3ccccc3C2=O)C(=O)N1` (racemic) [THALIDOMIDE], the Activity entry in series [4] was “Active”; in [5], 66%; in [6], “Active”; in [7] it was 330.2 nmol; in [1], 20.5%; in [8] it was 5.8 kU. Moreover, the Activity in [9] is 44%; in [10], 0.006; in [11], 0.003; in series [2], 56.4%; in [13], 108.4 U; in series [14], 7.4%. Moreover, the Activity in [3] was determined as 20.5%; in series [15], 8%. Besides, the “inhibition (INH)” value in series [12] amounted to 80.6%.

As to `O=C1CCC(N2C(=O)c3ccccc3C2=O)C(=O)N1CSC(=S)NCCN1CCNCC1` (stereo not drawn), the Activity in series [1] is recorded as 60.6%; in series [2], 68.8%; in series [3], 45.5%.

With `CSCN1C(=O)CCC(N2C(=O)c3ccccc3C2=O)C1=O` (stereo not drawn), the Activity is recorded as 45% in [5]; 289.6 nmol in [7]; “Non-toxic” in series [16]; 71.5% in series [1]; 6.7 kU in series [8]; 49% in series [9]. Moreover, the Activity is listed as 0.004 in series [10]; 0.002 in series [11]; 82.8% in [2]; 139.8 U in series [13]; “Non-toxic” in [17]; 62.5% in series [3]. Besides, in [12], the “inhibition (INH)” value was 90.6%.

With `O=C1CCC(N2C(=O)c3ccccc3C2=O)C(=O)N1CSC(=S)NN1CCOCC1` (stereo not drawn), the Activity was 70.6% in series [1], 91.3% in series [2] and 30.5% in [3].

For `O=C1CCC(N2C(=O)c3ccccc3C2=O)C(=O)N1CSC(=S)NCCN1CCCCC1` (stereo not drawn), the Activity is recorded as 55% in [5]; 247.6 nmol in series [7]; “Non-toxic” in series [16]; 80.8% in [1]; 7.2 kU in series [8]; “Active” in [18]. Also, the Activity in [9] is 100%; in series [10], 0.004; in [11] it was 0.004; in series [2] it was 100%; in series [13] it was 145.8 U; in [3], 80.5%. Also, the “inhibition (INH)” value in series [12] was 99.6%.

`CN1CCN(NC(=S)SCN2C(=O)CCC(N3C(=O)c4ccccc4C3=O)C2=O)CC1` (stereo not drawn): the Activity was 60% in series [5]; “Active” in series [6]; 248.4 nmol in [7]; “Non-toxic” in series [16]; 80.7% in series [1]; 8.2 kU in series [8]. The Activity in series [9] is 61%; in series [10] it was 0.002; in [11], 0.005; in series [2] it was 100%; in series [13], 162.2 U; in series [3], 80.4%. In series [12], the “inhibition (INH)” value is listed as 98.9%.

In the case of `O=C1CCC(N2C(=O)c3ccccc3C2=O)C(=O)N1CSC(=S)NCCN1CCOCC1` (stereo not drawn), the values for the Activity in series [1], in series [2] and in series [3] were 75.7%, 94.7% and 20.6%, respectively.

As to `O=C1CCC(N2C(=O)c3ccccc3C2=O)C(=O)N1CSC(=S)N1CCCCC1` (stereo not drawn), the Activity is 120% in series [5]; “Active” in [6]; 276.2 nmol in [7]; “Non-toxic” in series [16]; 80.4% in series [1]; 7.2 kU in series [8]. The Activity in series [9] was found to be 50%; in series [10] it was 0.004; in series [11] it was 0.002; in series [2], 95.3%; in series [13], 152.4 U; in series [3] it was 10.3%. For the same molecule, in series [12], the “inhibition (INH)” value amounted to 95.9%.

As for `O=C1CCC(N2C(=O)c3ccccc3C2=O)C(=O)N1CSC(=S)NC1CCCCC1` (stereo not drawn), the Activity was 44% in series [5]; “Active” in series [6]; 257.8 nmol in [7]; “Non-toxic” in series [16]; 60.8% in series [1]; 6.4 kU in series [8]. The Activity stood at 41% in series [9]; 0.005 in series [10]; 0.002 in series [11]; 95.2% in series [2]; 128.6 U in [13]; 20.6% in series [3]. For the same molecule, the “inhibition (INH)” value in series [12] turned out to be 92.7%.

Take `CCCNC(=S)SCN1C(=O)CCC(N2C(=O)c3ccccc3C2=O)C1=O` (stereo not drawn): the Activity in [1] amounted to 75.5%; in [2], 88.6%; in series [3], 10.6%.

Take `O=C1CCC(N2C(=O)c3ccccc3C2=O)C(=O)N1CSC(=S)N(CCO)CCO` (stereo not drawn): the Activity in series [1] is 30.6%; in series [2], 87.8%; in series [3], 20.6%.

The values are drawn from ChEMBL document CHEMBL1151683, “Design, synthesis and antitumor evaluation of novel thalidomide dithiocarbamate and dithioate analogs against Ehrlich ascites carcinoma-induced solid tumor in Swiss albino mice” (Bioorg Med Chem, 2008).
